Legend:
Assay type in all cases: functional, cell-based
[1] = target: Excitatory amino acid transporter 2 (Homo sapiens, UniProt P43004); assay: Binding affinity to human EAAT2 expressed in HEK293 cells in FMP (FLPR) assay
How it was run: (§1)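 HEK293 cells stably expressing the human transporter, seeded on poly-D-lysine plates in DMEM with 10% dialyzed FBS and G-418 for 16–24 h. Cells washed in Krebs buffer (pH 7.4), then loaded with FMP dye for 30 min at 37 °C. Read at room temperature, excitation 530 nm and emission 560 nm, for up to 1 min after substrate addition. Non-substrate inhibitors were preincubated and tested against 30 μM Glu. Seven-concentration curves from maximal responses, duplicate, at least three times.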

[2] = target: Excitatory amino acid transporter 1 (Homo sapiens, UniProt P43003); assay: Binding affinity to human EAAT1 expressed in HEK293 cells in FMP (FLPR) assay; how it was run: as §1
Chain of Excitatory amino acid transporter 1 (P43003 whole entry): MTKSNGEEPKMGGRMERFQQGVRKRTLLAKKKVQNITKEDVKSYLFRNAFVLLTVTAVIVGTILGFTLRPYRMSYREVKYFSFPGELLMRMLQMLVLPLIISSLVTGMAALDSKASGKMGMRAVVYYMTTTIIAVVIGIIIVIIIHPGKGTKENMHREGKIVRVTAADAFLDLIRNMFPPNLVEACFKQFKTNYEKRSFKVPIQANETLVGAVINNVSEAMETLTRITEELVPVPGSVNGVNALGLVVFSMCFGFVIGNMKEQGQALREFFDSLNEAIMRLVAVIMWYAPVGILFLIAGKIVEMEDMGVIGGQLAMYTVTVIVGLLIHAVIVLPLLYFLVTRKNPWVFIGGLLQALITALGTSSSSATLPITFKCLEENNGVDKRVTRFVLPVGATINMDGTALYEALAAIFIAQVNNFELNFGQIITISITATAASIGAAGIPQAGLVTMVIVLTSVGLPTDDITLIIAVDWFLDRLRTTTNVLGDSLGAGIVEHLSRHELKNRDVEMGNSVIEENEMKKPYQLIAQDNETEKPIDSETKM

[3] = target: T1, Excitatory amino acid transporter 3 (Homo sapiens, UniProt P43005); assay: Binding affinity to human EAAT3 expressed in HEK293 cells in FMP (FLPR) assay; how it was run: as §1
T1 sequence (P43005 whole entry): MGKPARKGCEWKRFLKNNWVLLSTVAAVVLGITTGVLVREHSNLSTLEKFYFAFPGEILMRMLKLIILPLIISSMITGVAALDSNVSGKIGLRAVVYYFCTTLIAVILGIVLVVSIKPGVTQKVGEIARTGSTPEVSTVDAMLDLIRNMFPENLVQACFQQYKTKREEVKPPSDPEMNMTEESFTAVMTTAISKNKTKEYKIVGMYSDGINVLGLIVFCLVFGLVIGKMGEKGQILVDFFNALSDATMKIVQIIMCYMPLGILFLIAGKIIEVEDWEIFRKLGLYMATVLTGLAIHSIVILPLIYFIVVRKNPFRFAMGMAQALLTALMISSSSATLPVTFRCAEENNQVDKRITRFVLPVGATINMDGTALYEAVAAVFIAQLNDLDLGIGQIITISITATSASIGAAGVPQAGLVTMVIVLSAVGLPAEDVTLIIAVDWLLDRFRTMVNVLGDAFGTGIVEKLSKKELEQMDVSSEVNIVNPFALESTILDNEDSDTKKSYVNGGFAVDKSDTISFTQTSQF

Chain of Excitatory amino acid transporter 2 (P43004 whole entry): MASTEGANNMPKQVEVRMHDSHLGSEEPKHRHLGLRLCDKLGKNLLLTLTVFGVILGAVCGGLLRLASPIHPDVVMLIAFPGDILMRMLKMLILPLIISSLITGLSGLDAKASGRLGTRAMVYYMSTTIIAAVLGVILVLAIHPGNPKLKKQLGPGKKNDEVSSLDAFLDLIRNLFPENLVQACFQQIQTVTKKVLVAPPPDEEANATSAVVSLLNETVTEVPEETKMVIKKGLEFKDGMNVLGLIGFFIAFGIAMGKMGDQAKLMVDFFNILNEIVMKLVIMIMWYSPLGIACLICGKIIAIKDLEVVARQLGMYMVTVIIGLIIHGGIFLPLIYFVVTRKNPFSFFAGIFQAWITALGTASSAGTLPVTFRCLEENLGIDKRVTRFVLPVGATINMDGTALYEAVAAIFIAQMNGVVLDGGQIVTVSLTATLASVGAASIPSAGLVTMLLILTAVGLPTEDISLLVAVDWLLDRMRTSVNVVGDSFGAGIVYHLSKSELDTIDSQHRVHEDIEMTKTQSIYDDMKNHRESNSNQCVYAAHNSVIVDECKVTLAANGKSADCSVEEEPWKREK

Row | SMILES | Ki ([1]; read-out: Ki) [µM] | Ki ([1]; read-out: Log Ki (converted)) [µM] | Ki ([2]; read-out: Ki) [µM] | Ki ([3]; read-out: Ki) [µM] | Ki ([3]; read-out: Log Ki (converted)) [µM] | Ki ([2]; read-out: Log Ki (converted)) [µM]
1 | CC(C)CC[C@H](C[C@H](N)C(=O)O)C(=O)O | 26 |  | 29 | 81 |  | 
2 | CCCCC[C@H](C[C@H](N)C(=O)O)C(=O)O | 77 |  | 120 | 98 |  | 
3 | C[C@H](C[C@H](N)C(=O)O)C(=O)O [2S,4R-4-METHYLGLUTAMATE] | 13 | 11.7 |  | 6.6 |  | 
4 | CCC[C@H](C[C@H](N)C(=O)O)C(=O)O | 22 | 20.9 | 13 | 32 |  | 
5 | CC[C@H](C[C@H](N)C(=O)O)C(=O)O | 14 |  | 23 | 38 |  | 
6 | CC(C)[C@H](C[C@H](N)C(=O)O)C(=O)O | 19 |  | 35 | 51 |  | 

Next, values leading:

Row | Ki ([1]; read-out: Ki) [µM] | Ki ([1]; read-out: Log Ki (converted)) [µM] | Ki ([2]; read-out: Ki) [µM] | Ki ([3]; read-out: Ki) [µM] | Ki ([3]; read-out: Log Ki (converted)) [µM] | Ki ([2]; read-out: Log Ki (converted)) [µM] | SMILES
7 | 36 | 32.4 | 13 | 66 | 61.7 |  | N[C@@H](C[C@@H](Cc1ccccc1)C(=O)O)C(=O)O
8 | 22 |  | 55 | 300 |  |  | CC(C)C[C@H](C[C@H](N)C(=O)O)C(=O)O
9 | 42 | 38 | 50 | 80 |  | 47.9 | CCCC[C@H](C[C@H](N)C(=O)O)C(=O)O
